According to ChEMBL document CHEMBL3124863, “Structural modifications of neuroprotective anti-Parkinsonian (-)-N6-(2-(4-(biphenyl-4-yl)piperazin-1-yl)-ethyl)-N6-propyl-4,5,6,7-tetrahydrobenzo[d]thiazole-2,6-diamine (D-264): an effort toward the improvement of in vivo efficacy of the parent molecule” (J Med Chem, 2014):
The source made the active and inactive calls. No cut-off for these calls is given here.

How the values were obtained:
[1] = tested on: Radical scavenging activity; experiment: Antioxidant activity assessed as inhibition of DPPH free radical scavenging activity; assay type: functional
How it was run: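 Compounds in methanol (20–250 μM solutions) mixed 1:1 with 200 μM methanolic DPPH. Shaken 25 min at 30 °C, absorbance read at 517 nm. Methanol-only wells used for background; ascorbic acid as standard. % scavenging = (control A − sample A)/control A × 100.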

Rattus norvegicus [2] = species on record: Rattus norvegicus; experiment: Selectivity ratio of Ki for rat dopamine D2L receptor to Ki for rat dopamine D3 receptor
How it was run: (§1)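 Inhibition of [3H]spiroperidol (16.2 Ci/mmol) binding to rat D2 or D3 receptors expressed in HEK-293 cells. Buffer contains 0.9% NaCl; "high [radioligand]" protocol. IC50 converted to Ki by Cheng–Prusoff. Means ± SEM of 3–6 experiments, each in triplicate.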

D(2) dopamine receptor [3] = biological target: D(2) dopamine receptor (Rattus norvegicus, UniProt P61169); experiment: Displacement of [3H]spiroperidol from rat dopamine D2L receptor expressed in HEK293 cells; assay type: cell-based; how it was run: as §1
D(3) dopamine receptor [4] = biological target: D(3) dopamine receptor (Rattus norvegicus, UniProt P19020); experiment: Displacement of [3H]spiroperidol from rat dopamine D3 receptor expressed in HEK293 cells; assay type: cell-based; how it was run: as §1
MN9D = experiment: Neuroprotective activity in mouse MN9D cells assessed as protection against MPP+-induced toxicity pretreated for 1 hr followed by MPP+-challenge measured after 24 hrs by MTT assay; assay type: functional, cell-based
How it was run: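 MN9D mouse dopaminergic hybridoma cells seeded at 1 × 10^4 per well on poly-L-lysine and equilibrated 40 h. Pretreated 1 h with compound (0.001–20 μM), then cotreated with 100 μM MPP+ for 24 h at 37 °C. Viability by MTT (0.5 mg/mL final, 3 h), formazan in DMSO/methanol, A570–A690. Means ± SD of three experiments in 4–6 replicates; ANOVA with Tukey's test.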

Rattus norvegicus [5] = experiment: Antiparkinsonian activity in 6-OHDA-lesioned Sprague-Dawley rat assessed as stimulation of rotational activity measured as time required to reach peak effect at 9.28 mg/kg, ip; assay type: functional; conditions: route intraperitoneal
How it was run: (§2)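 Male Sprague–Dawley rats (290–320 g) with a left medial forebrain bundle 6-OHDA lesion, confirmed by apomorphine challenge. Drug given i.p. in water/saline; vehicle controls. Contralateral (clockwise) rotations counted in a rotometry harness chamber in 30-min bins over up to 12 h. Doses 5 or 10 μmol/kg. Mean ± SEM of 3–4 rats; ANOVA with Dunnett's test.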

Rattus norvegicus [6] = experiment: Antiparkinsonian activity in 6-OHDA-lesioned Sprague-Dawley rat assessed as stimulation of rotational activity at 4.64 mg/kg, ip measured for 7 hrs; assay type: functional, organism-based; set-up: dose 4.64 mg/kg; how it was run: as §2
Rattus norvegicus [7] = experiment: Antiparkinsonian activity in 6-OHDA-lesioned Sprague-Dawley rat assessed as stimulation of rotational activity at 9.28 mg/kg, ip measured for 10 hrs; assay type: functional, organism-based; set-up: dose 9.28 mg/kg; how it was run: as §2
Rattus norvegicus [8] = experiment: Antiparkinsonian activity in 6-OHDA-lesioned ip dosed Sprague-Dawley rat assessed as stimulation of rotational activity measured up to 12 hrs; assay type: functional, organism-based; how it was run: as §2
Rattus norvegicus [9] = experiment: Antiparkinsonian activity in Sprague-Dawley rat assessed as reversal of reserpine-induced akinesia at 5 umol/kg, ip administered in deionized water measured up to 400 mins; assay type: functional, organism-based
How it was run: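 Male Sprague–Dawley rats (220–225 g) given reserpine 5 mg/kg s.c. 18 h before test drug. After 1 h acclimatization, drug given at 5 μmol/kg (i.p., or s.c. for ropinirole). Horizontal activity counted by infrared beam breaks for 6 h in 30-min intervals, compared with reserpine controls. n = 4; ANOVA with Dunnett's test.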

Homo sapiens = species on record: Homo sapiens; experiment: Selectivity ratio of EC50 for human dopamine D2 receptor to EC50 for human dopamine D3 receptor
D(3) dopamine receptor [10] = biological target: D(3) dopamine receptor (Homo sapiens, UniProt P35462); experiment: Agonist activity at human dopamine D3 receptor expressed in CHO cells assessed as stimulation of [35S]GTPgammaS binding; assay type: functional, cell-based
D(2) dopamine receptor [11] = biological target: T1, D(2) dopamine receptor (Homo sapiens, UniProt P14416); experiment: Agonist activity at human dopamine D2 receptor expressed in CHO cells assessed as stimulation of [35S]GTPgammaS binding relative to dopamine; assay type: functional, cell-based
How it was run: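 [35S]GTPγS (1250 Ci/mmol) binding stimulated in CHO cells expressing human D2. EC50 is the concentration giving half-maximal stimulation. […] Means ± SEM of 3–6 experiments, each in triplicate.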

D(2) dopamine receptor [12] = biological target: T1, D(2) dopamine receptor; experiment: Agonist activity at human dopamine D2 receptor expressed in CHO cells assessed as stimulation of [35S]GTPgammaS binding; assay type: functional, cell-based
How it was run: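 [35S]GTPγS (1250 Ci/mmol) binding stimulated in CHO cells expressing human D2. EC50 is the concentration giving half-maximal stimulation. Means ± SEM of 3–6 experiments, each in triplicate.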

Sequence of D(3) dopamine receptor (Rattus norvegicus, UniProt P19020) (P19020 whole entry): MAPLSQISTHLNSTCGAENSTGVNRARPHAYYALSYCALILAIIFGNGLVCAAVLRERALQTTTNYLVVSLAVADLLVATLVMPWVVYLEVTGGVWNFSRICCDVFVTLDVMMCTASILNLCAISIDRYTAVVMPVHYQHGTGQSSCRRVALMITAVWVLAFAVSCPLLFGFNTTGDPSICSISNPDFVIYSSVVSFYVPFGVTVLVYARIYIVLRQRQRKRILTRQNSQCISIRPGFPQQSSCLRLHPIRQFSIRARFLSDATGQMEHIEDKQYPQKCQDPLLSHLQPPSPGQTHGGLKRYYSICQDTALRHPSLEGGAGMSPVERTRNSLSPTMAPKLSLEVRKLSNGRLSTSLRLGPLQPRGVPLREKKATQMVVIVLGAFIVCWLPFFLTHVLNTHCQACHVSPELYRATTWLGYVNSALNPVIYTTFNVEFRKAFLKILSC
Sequence of D(2) dopamine receptor (Rattus norvegicus, UniProt P61169) (P61169 whole entry): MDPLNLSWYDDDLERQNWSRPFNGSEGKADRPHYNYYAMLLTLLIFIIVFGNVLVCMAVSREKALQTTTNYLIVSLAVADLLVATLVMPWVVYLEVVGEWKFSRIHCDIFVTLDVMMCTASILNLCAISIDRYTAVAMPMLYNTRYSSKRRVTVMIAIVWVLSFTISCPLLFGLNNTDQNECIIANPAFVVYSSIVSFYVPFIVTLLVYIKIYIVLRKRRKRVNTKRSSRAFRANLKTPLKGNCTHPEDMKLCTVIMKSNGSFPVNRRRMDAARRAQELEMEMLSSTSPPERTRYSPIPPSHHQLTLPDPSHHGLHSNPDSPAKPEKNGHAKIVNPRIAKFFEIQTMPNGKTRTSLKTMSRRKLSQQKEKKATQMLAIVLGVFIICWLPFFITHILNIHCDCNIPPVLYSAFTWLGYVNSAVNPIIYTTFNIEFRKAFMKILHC
T1 sequence (P14416 whole entry): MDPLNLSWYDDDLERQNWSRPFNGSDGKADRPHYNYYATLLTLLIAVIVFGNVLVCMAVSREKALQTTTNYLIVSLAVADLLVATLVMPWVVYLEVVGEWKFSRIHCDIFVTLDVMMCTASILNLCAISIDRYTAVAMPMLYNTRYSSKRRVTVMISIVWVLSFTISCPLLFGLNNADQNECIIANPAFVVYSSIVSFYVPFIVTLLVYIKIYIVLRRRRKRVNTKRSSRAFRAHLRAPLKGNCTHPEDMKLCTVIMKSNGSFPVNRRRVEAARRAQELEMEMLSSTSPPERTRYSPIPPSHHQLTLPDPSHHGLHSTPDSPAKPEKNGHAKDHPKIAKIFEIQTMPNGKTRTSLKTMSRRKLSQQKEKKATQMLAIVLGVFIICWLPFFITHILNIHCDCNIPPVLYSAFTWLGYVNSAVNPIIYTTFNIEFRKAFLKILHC
Sequence of D(3) dopamine receptor (Homo sapiens, UniProt P35462) (P35462 whole entry): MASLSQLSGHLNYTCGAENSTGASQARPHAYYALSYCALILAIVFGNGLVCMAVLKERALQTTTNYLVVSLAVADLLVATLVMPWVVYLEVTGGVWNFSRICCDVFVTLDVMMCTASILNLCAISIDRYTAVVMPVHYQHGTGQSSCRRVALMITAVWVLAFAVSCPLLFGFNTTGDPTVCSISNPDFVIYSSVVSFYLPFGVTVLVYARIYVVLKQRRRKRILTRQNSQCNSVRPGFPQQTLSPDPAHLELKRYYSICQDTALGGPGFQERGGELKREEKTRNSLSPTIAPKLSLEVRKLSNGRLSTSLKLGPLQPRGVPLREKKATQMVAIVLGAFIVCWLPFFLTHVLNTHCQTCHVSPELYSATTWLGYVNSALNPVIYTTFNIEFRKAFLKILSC

Compound	inhibition [1]	Ratio Ki (Rattus norvegicus [2])	Ki (D(2) dopamine receptor [3]) [µM]	Ki (D(3) dopamine receptor [4]) [µM]	also measured
O=C1O[C@H]([C@@H](O)CO)C(O)=C1O	Dose-dependent effect				
CCCN(CCN1CCN(c2ccc(-c3cccc(O)c3)cc2)CC1)[C@H]1CCc2c(O)cccc2C1	Dose-dependent effect	36	0.0278	0.00077	
CCCN(CCN1CCN(c2ccc(-c3ccccc3OC)cc2)CC1)C1CCc2nc(N)sc2C1 (racemic)		78	0.274	0.00357	
CCCN(CCN1CCN(c2ccc(-c3ccc(OC)cc3)cc2)CC1)C1CCc2nc(N)sc2C1 (racemic)		151	0.213	0.00141	
CCCN(CCN1CCN(c2ccc(-c3cccc(O)c3)cc2)CC1)[C@H]1CCc2nc(N)sc2C1	Dose-dependent effect	213	0.369	0.00173	Activity (MN9D): Dose-dependent effect; Time (Rattus norvegicus [5]): 7.5 h; Activity (Rattus norvegicus [6]): Active; Activity (Rattus norvegicus [7]): Active; Activity (Rattus norvegicus [8]): Dose-dependent effect; Activity (Rattus norvegicus [9]): Active; Ratio EC50 (Homo sapiens): 159; EC50 (D(3) dopamine receptor [10]): 0.0001 µM; Emax (D(2) dopamine receptor [11]): 116%; EC50 (D(2) dopamine receptor [12]): 0.0159 µM
CCCN(CCN1CCN(c2ccc(-c3cccc(OC)c3)cc2)CC1)C1CCc2nc(N)sc2C1 (racemic)		220	0.464	0.00211	
CCCN(CCN1CCN(c2ccc(-c3cccc(O)c3)cc2)CC1)C1CCc2nc(N)sc2C1 (racemic)		289	0.347	0.0012	
CCCN(CCCCN1CCN(c2ccc(-c3cccc(O)c3)cc2)CC1)C1CCc2nc(N)sc2C1 (racemic)		60	0.567	0.00943	
CCCN(CCN1CCN(C(=O)c2ccc(-c3ccccc3)cc2)CC1)C1CCc2nc(N)sc2C1 (racemic)		174	1.67	0.00958	
